Data from article PMC3081976 (Bioorganic & medicinal chemistry letters, 2010).

Assay: Rat pharmacokinetics
Format: in vivo, Sprague-Dawley rats
Conditions: Sprague-Dawley, plasma; for clearance: iv, 1 mg/kg
Method in brief: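 Sprague-Dawley rats (n = 3) received the test compound intravenously at 1 mg/kg; a separate oral gavage arm used 2 mg/kg. Blood was sampled at 5, 15, 30 min and 1, 2, 4, 6, 8 h into EDTA tubes and centrifuged to plasma. Plasma proteins were precipitated with acetonitrile and drug was quantified by LC-MS/MS. CL and t1/2 came from noncompartmental analysis.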

Row | half-life | clearance | Structure (SMILES)
1 | 1.5 h | 6.4 mL/min/kg | Cc1nc(C)n(-c2ccc(Nc3cc(-c4nn(C)cc4-c4ccc(F)cc4)ccn3)cc2)n1 [Compound 37]
2 | 3.4 h | 4 mL/min/kg | Cn1ccc(-c2cc(Nc3ccc(-n4cnc(-c5ccccn5)n4)cc3)ncc2F)n1 [Compound 21]
3 | 6.5 h | 0.9 mL/min/kg | Cn1ccc(-c2cc(Nc3ccc(-n4cnc(N5CCOCC5)n4)cc3)ncc2Cl)n1 [Compound 16]
4 | 2.3 h | 4.2 mL/min/kg | Cc1ccc(-c2ncn(-c3ccc(Nc4cc(-c5ccn(C)n5)c(F)cn4)cc3)n2)cn1 [Compound 20]
5 | 1.3 h | 9 mL/min/kg | Cc1nc(C)n(-c2ccc(Nc3cc(-c4ccn(C)n4)c(Cl)cn3)cc2)n1 [Compound 15]
